Laboratory results as given in ChEMBL document CHEMBL1132168, “Cycloalkanecarboxylic esters derived from lysergol, dihydrolysergol-I, and elymoclavine as partial agonists and antagonists at rat 5-HT2A receptors: pharmacological evidence that the indolo[4,3-fg]quinoline system of the ergolines is responsible for high 5-HT2A receptor affinity” (J Med Chem, 1999).
Several values for one entry are separate records, joined by “and”; a condition that tells them apart may be missing. Equal values may be shown once.

Key:
[1] = biological target: 5-hydroxytryptamine receptor 2A (Rattus norvegicus) (UniProt P14842); assay: Intrinsic activity towards 5-HT2A receptor of rat tail artery; type: functional, tissue-based
How it was run: (§1)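 Endothelium-denuded rat caudal artery segments, resting force 5 mN, with prazosin 30 nM and cocaine 6 μM present. Two cumulative curves were run on each segment 60 min apart: first 5-HT, then the test agonist. pKP was taken from a Kenakin plot of equieffective 5-HT and agonist concentrations. Mean ± SEM from n segments, ≥2 animals.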

[2] = biological target: 5-hydroxytryptamine receptor 2A (Rattus norvegicus) (UniProt P14842); assay: Relative potency towards 5-HT2A receptor of rat tail artery; type: functional, tissue-based; how it was run: as §1
[3] = biological target: 5-hydroxytryptamine receptor 2A (Rattus norvegicus) (UniProt P14842); assay: Effectiveness in blocking 5-HT2A receptor-mediated contractions of rat tail artery; type: functional, tissue-based
How it was run: (§2)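 Endothelium-denuded rat ventral caudal artery segments (4–5 mm), isometric, resting force 5 mN. Segments were primed once with 5-HT 1 μM during 120 min equilibration. Prazosin 30 nM and cocaine 6 μM were present throughout. Two cumulative 5-HT curves were run 60 min apart, the second after 30–60 min with antagonist. pKP by Marano–Kaumann; pA2 by Schild or as apparent pA2. Mean ± SEM, n segments, ≥2 animals.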

[4] = biological target: T1, 5-hydroxytryptamine receptor 2A (Rattus norvegicus, UniProt P14842); assay: Partial agonism at 5-HT2A receptor was evaluated in presence of ketanserin (3-10 nM) in isolated rat tail artery; type: functional, tissue-based; settings: read-out: pA2 (converted)
How it was run: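 Rat caudal artery, endothelium removed, with prazosin 30 nM and cocaine 6 μM present. A 5-HT curve was followed after 60 min by a cumulative agonist curve, with ketanserin 3 nM added 30 min beforehand. The rightward shift was compared with that in control segments run without ketanserin.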

[5] = biological target: T2, Adrenergic receptor alpha-1 (Rattus norvegicus, UniProt P15823+P23944+P43140); assay: Ability to block alpha-1 adrenergic receptor-mediated contractions of rat aorta.; type: functional
T2 sequence (P15823 whole entry): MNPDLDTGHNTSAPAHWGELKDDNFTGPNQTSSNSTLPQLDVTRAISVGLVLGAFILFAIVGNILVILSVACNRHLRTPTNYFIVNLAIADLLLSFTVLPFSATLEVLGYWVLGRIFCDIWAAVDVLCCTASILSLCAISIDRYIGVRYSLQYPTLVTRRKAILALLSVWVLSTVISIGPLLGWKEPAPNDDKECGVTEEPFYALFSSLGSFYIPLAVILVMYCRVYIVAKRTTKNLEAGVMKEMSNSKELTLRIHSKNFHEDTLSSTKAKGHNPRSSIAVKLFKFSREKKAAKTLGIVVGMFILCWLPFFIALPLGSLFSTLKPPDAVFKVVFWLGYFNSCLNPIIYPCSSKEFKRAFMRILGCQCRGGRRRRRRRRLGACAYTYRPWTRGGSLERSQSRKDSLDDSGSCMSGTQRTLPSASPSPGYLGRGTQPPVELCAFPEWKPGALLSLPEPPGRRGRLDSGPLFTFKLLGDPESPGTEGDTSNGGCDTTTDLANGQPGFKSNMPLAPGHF
T2 sequence (P23944 whole entry): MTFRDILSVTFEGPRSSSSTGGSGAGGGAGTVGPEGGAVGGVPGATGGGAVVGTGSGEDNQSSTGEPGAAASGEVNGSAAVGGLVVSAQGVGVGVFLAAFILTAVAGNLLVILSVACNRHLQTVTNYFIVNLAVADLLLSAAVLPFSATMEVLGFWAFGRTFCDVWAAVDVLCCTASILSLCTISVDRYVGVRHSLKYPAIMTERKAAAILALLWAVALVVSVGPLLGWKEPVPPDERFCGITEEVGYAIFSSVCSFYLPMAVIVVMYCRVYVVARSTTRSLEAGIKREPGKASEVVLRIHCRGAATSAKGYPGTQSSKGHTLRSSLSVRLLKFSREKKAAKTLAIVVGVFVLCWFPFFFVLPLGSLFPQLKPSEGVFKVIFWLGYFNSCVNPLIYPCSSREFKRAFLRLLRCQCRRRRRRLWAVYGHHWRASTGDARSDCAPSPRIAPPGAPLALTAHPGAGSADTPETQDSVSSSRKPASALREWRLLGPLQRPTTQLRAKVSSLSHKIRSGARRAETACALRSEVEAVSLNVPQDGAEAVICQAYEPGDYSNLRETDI
T2 sequence (P43140 whole entry): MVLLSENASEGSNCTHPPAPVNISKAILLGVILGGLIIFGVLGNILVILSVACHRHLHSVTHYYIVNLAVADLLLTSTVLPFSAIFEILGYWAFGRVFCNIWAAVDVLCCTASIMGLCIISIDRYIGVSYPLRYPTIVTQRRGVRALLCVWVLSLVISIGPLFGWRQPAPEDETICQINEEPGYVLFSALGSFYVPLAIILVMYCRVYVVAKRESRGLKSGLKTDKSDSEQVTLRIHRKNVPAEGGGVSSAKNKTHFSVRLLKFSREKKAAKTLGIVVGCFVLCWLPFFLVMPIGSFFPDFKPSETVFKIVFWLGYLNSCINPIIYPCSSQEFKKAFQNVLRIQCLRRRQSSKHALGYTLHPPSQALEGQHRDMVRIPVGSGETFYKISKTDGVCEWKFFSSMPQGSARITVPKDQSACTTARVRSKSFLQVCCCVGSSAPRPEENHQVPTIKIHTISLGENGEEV
How it was run: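 Endothelium-denuded rat thoracic aorta rings (4–6 mm) in modified Krebs-Henseleit, 37 °C, 95% O2/5% CO2, with (R,S)-propranolol 1 μM. Resting force 20 mN. During 140 min equilibration, rings were stimulated twice with (R)-phenylephrine 100 nM. Two cumulative phenylephrine contraction curves were run, without and then with antagonist added 30 min before.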

[6] = biological target: T1, 5-hydroxytryptamine receptor 2A; assay: Blocking 5-HT2A receptor-mediated contractions of rat tail artery; type: functional, tissue-based; settings: read-out: pA2 (converted); how it was run: as §2
[7] = Specificity towards 5-HT2A receptor to that of alpha-1 adrenoceptor.; type: functional

Chain of 5-hydroxytryptamine receptor 2A (Rattus norvegicus) (P14842 whole entry): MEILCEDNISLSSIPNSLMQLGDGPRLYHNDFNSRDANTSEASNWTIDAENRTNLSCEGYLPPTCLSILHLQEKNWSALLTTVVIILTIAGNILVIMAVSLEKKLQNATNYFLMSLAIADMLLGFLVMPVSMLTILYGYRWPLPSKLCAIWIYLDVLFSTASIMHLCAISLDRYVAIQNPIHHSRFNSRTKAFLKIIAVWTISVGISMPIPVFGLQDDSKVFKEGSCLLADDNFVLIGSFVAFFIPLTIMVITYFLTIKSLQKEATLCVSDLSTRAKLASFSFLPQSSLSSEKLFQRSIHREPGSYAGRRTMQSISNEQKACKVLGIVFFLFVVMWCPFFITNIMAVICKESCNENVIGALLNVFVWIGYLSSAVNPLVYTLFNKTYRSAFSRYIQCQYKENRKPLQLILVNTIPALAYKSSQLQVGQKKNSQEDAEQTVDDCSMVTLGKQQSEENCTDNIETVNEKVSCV
T1 sequence (P14842 whole entry): as above

## CN1C[C@H](CO)C=C2c3cccc4[nH]cc(c34)C[C@H]21
[1]
  Intrinsic activity: 0.18
[2]
  Relative potency: 74%
[3]
  pKp: 6.88
[4]
  Kb: 0.794 nM

## CC(C)n1cc2c3c(cccc31)C1=C[C@@H](COC(=O)C3CCC3)CN(C)[C@@H]1C2.O=C(O)/C=C\C(=O)O
[5]
  pA2: 4.75
[6]
  Kb: 6.03 nM
[7]
  Specificity: 2950

## CC(C)n1cc2c3c(cccc31)[C@H]1C[C@@H](COC(=O)C3CCCCCC3)CN(C)[C@@H]1C2.O=C(O)/C=C\C(=O)O
[5]
  pA2: 4.78
[6]
  Kb: 89.1 nM
[7]
  Specificity: 186

## CC(C)n1cc2c3c(cccc31)C1=C[C@@H](COC(=O)C3CCCCC3)CN(C)[C@@H]1C2.O=C(O)/C=C\C(=O)O
[5]
  pA2: 4.77
[6]
  Kb: 12 nM
[7]
  Specificity: 1410

## CN1C[C@H](COC(=O)C2CCC2)C=C2c3cccc4[nH]cc(c34)C[C@H]21.O=C(O)/C=C\C(=O)O
[5]
  pA2: 5.52
[1]
  Intrinsic activity: 0.13
[2]
  Relative potency: 185%
[3]
  pKp: 7.76 and 7.36
[4]
  Kb: 0.741 nM
[7]
  Specificity: 174

## CC(C)n1cc2c3c(cccc31)[C@H]1C=C(COC(=O)C3CCC3)CN(C)[C@@H]1C2.O=C(O)/C=C\C(=O)O
[5]
  pA2: 4.69
[6]
  Kb: 9.33 nM
[7]
  Specificity: 2180

## CC(C)n1cc2c3c(cccc31)[C@H]1C[C@@H](COC(=O)C3CCC3)CN(C)[C@@H]1C2.O=C(O)/C=C\C(=O)O
[5]
  pA2: 4.59
[6]
  Kb: 8.71 nM
[7]
  Specificity: 2950

## CC(C)n1cc2c3c(cccc31)[C@H]1C=C(COC(=O)C3CCCCC3)CN(C)[C@@H]1C2.O=C(O)/C=C\C(=O)O
[5]
  pA2: 4.65
[6]
  Kb: 15.8 nM
[7]
  Specificity: 1410

## COC1CCC(C(=O)OCC2=C[C@@H]3c4cccc5[nH]cc(c45)C[C@H]3N(C)C2)CC1.O=C(O)/C=C\C(=O)O (some centres not stated)
[5]
  pA2: 6.32
[6]
  Kb: 47.9 nM
[7]
  Specificity: 12

## CN1CC(COC(=O)C2CCCC2)=C[C@@H]2c3cccc4[nH]cc(c34)C[C@H]21.O=C(O)/C=C\C(=O)O
[5]
  pA2: 5.99
[6]
  Kb: 49 nM
[7]
  Specificity: 21

## CN1CC(COC(=O)C2CCC2)=C[C@@H]2c3cccc4[nH]cc(c34)C[C@H]21.O=C(O)/C=C\C(=O)O
[5]
  pA2: 6.42
[6]
  Kb: 77.6 nM
[7]
  Specificity: 5

## CC(C)n1cc2c3c(cccc31)[C@H]1C[C@@H](C)CN(C)[C@@H]1C2.O=C(O)/C=C\C(=O)O
[5]
  pA2: 6.7
[6]
  Kb: 3.16 nM
[7]
  Specificity: 63

## CN1C[C@H](COC(=O)C2CCCC2)C=C2c3cccc4[nH]cc(c34)C[C@H]21.O=C(O)/C=C\C(=O)O
[5]
  pA2: 5.32
[1]
  Intrinsic activity: 0.11
[2]
  Relative potency: 128%
[3]
  pKp: 7.4 and 7.27
[4]
  Kb: 0.741 nM
[7]
  Specificity: 120

## CC(C)n1cc2c3c(cccc31)C1=C[C@@H](COC(=O)C3CC3)CN(C)[C@@H]1C2.O=C(O)/C=C\C(=O)O
[5]
  pA2: 5.08
[6]
  Kb: 1.82 nM
[7]
  Specificity: 4570

## CN1C[C@H](COC(=O)C2CCCCCC2)C[C@@H]2c3cccc4[nH]cc(c34)C[C@H]21.O=C(O)/C=C\C(=O)O
[5]
  pA2: 4.86
[3]
  pKp: 7.1
[7]
  Specificity: 174

## CN1C[C@H](COC(=O)C2CCCCC2)C[C@@H]2c3cccc4[nH]cc(c34)C[C@H]21.O=C(O)/C=C\C(=O)O
[5]
  pA2: 5.62
[3]
  pKp: 7.34
[7]
  Specificity: 52

## CN1CC(COC(=O)C2CCCCC2)=C[C@@H]2c3cccc4[nH]cc(c34)C[C@H]21.O=C(O)/C=C\C(=O)O
[5]
  pA2: 5.89
[6]
  Kb: 39.8 nM
[7]
  Specificity: 32

## CC(C)n1cc2c3c(cccc31)[C@H]1C[C@@H](COC(=O)C3CCCCC3)CN(C)[C@@H]1C2.O=C(O)/C=C\C(=O)O
[5]
  pA2: 4.59
[6]
  Kb: 72.4 nM
[7]
  Specificity: 355

## CC(C)n1cc2c3c(cccc31)[C@H]1C=C(COC(=O)C3CCCCCC3)CN(C)[C@@H]1C2.O=C(O)/C=C\C(=O)O
[5]
  pA2: < 4.5
[6]
  Kb: 17 nM
[7]
  Specificity: > 1860

## CC1=C[C@@H]2c3cccc4c3c(cn4C(C)C)C[C@H]2N(C)C1.O=C(O)/C=C\C(=O)O
[5]
  pA2: 6.34
[6]
  Kb: 1.45 nM
[7]
  Specificity: 316

## CN1C[C@H](COC(=O)C2CCCC2)C[C@@H]2c3cccc4[nH]cc(c34)C[C@H]21.O=C(O)/C=C\C(=O)O
[5]
  pA2: 5.95
[3]
  pKp: 7.5
[7]
  Specificity: 35

## CO[C@H]1CC[C@H](C(=O)OCC2=C[C@@H]3c4cccc5[nH]cc(c45)C[C@H]3N(C)C2)CC1.O=C(O)/C=C\C(=O)O
[5]
  pA2: 6
[6]
  Kb: 57.5 nM
[7]
  Specificity: 17

## CC(C)n1cc2c3c(cccc31)C1=C[C@@H](COC(=O)C3CCCC3)CN(C)[C@@H]1C2.O=C(O)/C=C\C(=O)O
[5]
  pA2: 4.57
[6]
  Kb: 5.62 nM
[7]
  Specificity: 4790

## CN1CC(COC(=O)C2CCCCCC2)=C[C@@H]2c3cccc4[nH]cc(c34)C[C@H]21.O=C(O)/C=C\C(=O)O
[5]
  pA2: 5.05
[6]
  Kb: 10.7 nM
[7]
  Specificity: 832

## CN1C[C@H](COC(=O)C2CC2)C=C2c3cccc4[nH]cc(c34)C[C@H]21.O=C(O)/C=C\C(=O)O
[5]
  pA2: 6.66
[1]
  Intrinsic activity: 0.21
[2]
  Relative potency: 331%
[4]
  Kb: 0.741 nM
[7]
  Specificity: 55

## COC1CCC(C(=O)OCC2=C[C@@H]3c4cccc5c4c(cn5C(C)C)C[C@H]3N(C)C2)CC1.O=C(O)/C=C\C(=O)O (some centres not stated)
[5]
  pA2: 4.84
[6]
  Kb: 11.5 nM
[7]
  Specificity: 1260

## CC(C)n1cc2c3c(cccc31)[C@H]1C[C@@H](COC(=O)C3CCCC3)CN(C)[C@@H]1C2.O=C(O)/C=C\C(=O)O
[5]
  pA2: 4.68
[6]
  Kb: 22.4 nM
[7]
  Specificity: 933

## CN1C[C@H](COC(=O)C2CCC2)C[C@@H]2c3cccc4[nH]cc(c34)C[C@H]21.O=C(O)/C=C\C(=O)O
[5]
  pA2: 6.59
[3]
  pKp: 7.3
[7]
  Specificity: 5

## CC(C)n1cc2c3c(cccc31)[C@H]1C=C(COC(=O)C3CCCC3)CN(C)[C@@H]1C2.O=C(O)/C=C\C(=O)O
[5]
  pA2: 4.89
[6]
  Kb: 8.91 nM
[7]
  Specificity: 1440

## CN1C[C@H](COC(=O)C2CC2)C[C@@H]2c3cccc4[nH]cc(c34)C[C@H]21.O=C(O)/C=C\C(=O)O
[5]
  pA2: 7.2
[3]
  pKp: 7.67
[7]
  Specificity: 3

## CO[C@H]1CC[C@H](C(=O)OCC2=C[C@@H]3c4cccc5c4c(cn5C(C)C)C[C@H]3N(C)C2)CC1.O=C(O)/C=C\C(=O)O
[5]
  pA2: 4.67
[6]
  Kb: 7.41 nM
[7]
  Specificity: 2880
